Measured values as given in paper PMC6311382 (Angewandte Chemie (International ed. in English), 2015).

Key:
[1] = biological target: T1, H. pylori HtrA (Helicobacter pylori, UniProt G2J5T2); test: 1H STD NMR binding experiment; conditions: 10 μM HtrA
T1 sequence (G2J5T2 18-475): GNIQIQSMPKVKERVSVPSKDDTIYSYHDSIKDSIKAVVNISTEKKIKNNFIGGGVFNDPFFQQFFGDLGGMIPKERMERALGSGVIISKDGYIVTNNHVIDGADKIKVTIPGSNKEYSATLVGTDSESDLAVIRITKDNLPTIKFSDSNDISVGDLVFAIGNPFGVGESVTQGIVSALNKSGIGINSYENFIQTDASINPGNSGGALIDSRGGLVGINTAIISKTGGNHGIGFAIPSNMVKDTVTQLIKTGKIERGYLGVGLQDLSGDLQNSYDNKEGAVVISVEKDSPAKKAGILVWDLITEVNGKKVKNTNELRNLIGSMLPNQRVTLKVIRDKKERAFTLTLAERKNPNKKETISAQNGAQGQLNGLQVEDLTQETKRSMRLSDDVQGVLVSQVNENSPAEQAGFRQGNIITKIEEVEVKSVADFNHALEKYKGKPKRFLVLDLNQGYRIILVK

[2] = biological target: T1, H. pylori HtrA; test: SPR binding affinity and kinetics to HtrA
[3] = format: physicochemical; conditions: dynamic light scattering
[4] = biological target: T1, H. pylori HtrA; test: Western blot analysis of recombinant E-cadherin cleavage by HtrA; format: biochemical
Method in brief: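 Recombinant full-length 130 kDa E-cadherin is incubated with H. pylori HtrA and test compound at a range of concentrations. HtrA proteolysis is read by Western blot as generation of the roughly 90 kDa soluble E-cadherin fragment.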

[5] = tested on: wild-type Campylobacter jejuni transmigration; test: Transwell migration assay, Campylobacter jejuni; format: cell-based; conditions: 50 and 100 μM, 24 h
Method in brief: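 Transmigration of wild-type Campylobacter jejuni is followed over 24 h with test compound at two concentrations. Bacteria are counted as colony-forming units. N = 3 independent experiments. Significance at 24 h is tested by one-way ANOVA (Dunnett) against the untreated control.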

[6] = tested on: wild-type H. pylori transmigration; test: Transwell migration assay across polarized MKN-28 epithelial layer; format: cell-based, Helicobacter pylori; conditions: 50 μM, 24 h, MKN-28 cells
Method in brief: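 Wild-type H. pylori crossing a polarized epithelial layer of human gastric adenocarcinoma MKN-28 cells in a transwell system, followed for 24 h with test compound at two concentrations. Transmigrated bacteria are read as colony-forming units. Significance at 24 h is tested by one-way ANOVA (Dunnett) against the untreated control.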

Compound | saturation transfer / binding to HtrA [1] | koff [2] [s⁻¹] | LE (ligand efficiency) ([2]; = −1.4 logKD/(number of non-hydrogen atoms)) | solubility kinetic [3] [µM] | proteolytic activity of HtrA ([4]; at 50 μM) | concentration at which inhibition of E-cadherin cleavage is seen ([4]; recombinant E-cadherin) [µM] | inhibition of C. jejuni transmigration, compared with H. pylori [5] | inhibition of H. pylori transmigration [6]
Cc1ccc(C)n1[C@@H](Cc1ccc(-c2ccc(C(=O)O)o2)cc1)C(=O)O [Compound 2] | direct binding | 1.8 | 0.24 | > 100 | blocked | 10 | strikingly dissimilar outcome | significant effects
CO[C@@H]1O[C@H](CO)[C@@H](O)[C@H](O)[C@H]1O [β-methyl-D-glucoside, reference compound] | no saturation transfer | – | – | – | – | – | – | –
